According to ChEMBL document CHEMBL1124476, “1-(2-aminoethyl)-6-aryl-4H- [1,2,4]triazolo[4,3-a][1,4]benzodiazepines with diuretic and natriuretic activity” (J Med Chem, 1989):

Key:
[1] = Diuretic activity at 40 mg/kg (screening dose-84 umol/kg) in male […] in a one stage experiment; T/C = urine vol of treated rats / urine vol of control rats; assay type: functional
Outline: (§1)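 40 mg/kg given by gavage in 25 mL/kg 0.9% saline with 0.5% (carboxymethyl)cellulose. Four rats per agent, two per metabolism cage; 20 controls; 5 h urine. T/C = treated/control urine volume. Stage-1 T/C of 1.66 or more leads to stage 2; product T/C1·T/C2 of 3.34 or more counts as active.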

[2] = Diuretic activity at 40 mg/kg (screening dose-90.1 umol/kg) in […] in a one stage experiment; T/C = urine vol of treated rats / urine vol of control rats; assay type: functional; outline: as §1
[3] = Diuretic activity at 40 mg/kg (screening dose-84.7 umol/kg) in […] in a one stage experiment; T/C = urine vol of treated rats / urine vol of control rats; assay type: functional; outline: as §1
Rattus norvegicus [4] = species: Rattus norvegicus; experiment: […]; assay type: ADME, organism-based, Urine; set-up: dose 10 mg/kg, route oral; conditions: in vivo, po, 10 mg/kg
Outline: (§2)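 Male Sprague-Dawley rats, about 160 g, fasted 24 h and water withheld 1 1/2 h beforehand; food and water withheld during the test. Dosing by gavage with 25 mL/kg 0.9% saline containing 0.5% (carboxymethyl)cellulose, agent dissolved or suspended. Three cages of two rats each per dose, held in metabolism cages. Urine collected over 5 h. Volume given in mL, Na+ in mequiv. Significance versus control at P < 0.05.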

Rattus norvegicus [5] = species: Rattus norvegicus; experiment: […]; assay type: ADME, organism-based, Urine; set-up: dose 100 mg/kg, route oral; conditions: in vivo, po, 100 mg/kg; outline: as §2
Rattus norvegicus [6] = species: Rattus norvegicus; experiment: […]; assay type: ADME, organism-based, Urine; set-up: dose 3 mg/kg, route oral; conditions: in vivo, po, 3 mg/kg; outline: as §2
Rattus norvegicus [7] = species: Rattus norvegicus; experiment: […]; assay type: ADME, organism-based, Urine; set-up: dose 0.3 mg/kg, route oral; conditions: in vivo, po, 0.3 mg/kg
Outline: (§3)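 Dose-response test in male Sprague-Dawley rats of about 160 g, fasted 24 h, with water withheld 1½ h before and during the test. Each rat got a single gavage of 25 mL/kg 0.9% saline with 0.5% carboxymethylcellulose carrying the agent (0.3–100 mg/kg range). Rats were housed two per metabolism cage, and urine was collected for 5 h. Mean urine volume (mL) was compared with controls (P < 0.05).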

Rattus norvegicus [8] = species: Rattus norvegicus; experiment: […]; assay type: ADME, organism-based, Urine; set-up: dose 1 mg/kg, route oral; conditions: in vivo, po, 1 mg/kg; outline: as §3
Rattus norvegicus [9] = experiment: Mean excretion of potassium in conscious rats at a dose of 10 mg/kg given orally; assay type: ADME, organism-based; set-up: dose 10 mg/kg, route oral; conditions: in vivo, po
Outline: (§4)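 Secondary dose-response in male Sprague-Dawley rats (~160 g), fasted and hydrated as in the primary screen. Oral gavage at 0.3-100 mg/kg in 25 mL/kg saline/0.5% CMC, three cages of two rats per dose. Urine collected 5 h; Na, K, Cl, HCO3 measured. Values are mean excretion (mequiv), compared with controls at P < 0.05.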

Rattus norvegicus [10] = experiment: Mean excretion of potassium in conscious rats at a dose of 100 mg/kg given orally; assay type: ADME, organism-based; set-up: dose 100 mg/kg, route oral; conditions: in vivo, po; outline: as §4
Rattus norvegicus [11] = experiment: Mean excretion of potassium in conscious rats at a dose of 3.0 mg/kg given orally; assay type: ADME, organism-based; set-up: dose 3 mg/kg, route oral; conditions: in vivo, po; outline: as §4
Rattus norvegicus [12] = experiment: Mean excretion of potassium in conscious rats at a dose of 30 mg/kg given orally; assay type: ADME, organism-based; set-up: dose 30 mg/kg, route oral; conditions: in vivo, po; outline: as §4
Rattus norvegicus [13] = experiment: Mean excretion of sodium in conscious rats at a dose of 0.3 mg/kg given orally; assay type: ADME, organism-based; set-up: dose 0.3 mg/kg, route oral; conditions: in vivo, po; outline: as §2
Rattus norvegicus [14] = experiment: Mean excretion of […] in conscious rats at a dose of 1.0 mg/kg given orally; assay type: ADME, organism-based; set-up: dose 1 mg/kg, route oral; conditions: in vivo, po; outline: as §2
Rattus norvegicus [15] = experiment: Mean excretion of sodium in conscious rats at a dose of 10 mg/kg given orally; assay type: ADME, organism-based; set-up: dose 10 mg/kg, route oral; conditions: in vivo, po; outline: as §2
Rattus norvegicus [16] = experiment: Mean excretion of sodium in conscious rats at a dose of 100 mg/kg given orally; assay type: ADME, organism-based; set-up: dose 100 mg/kg, route oral; conditions: in vivo, po; outline: as §2
Rattus norvegicus [17] = experiment: Mean excretion of sodium in conscious rats at a dose of 3.0 mg/kg given orally; assay type: ADME, organism-based; set-up: dose 3 mg/kg, route oral; conditions: in vivo, po; outline: as §2
Rattus norvegicus [18] = experiment: Mean excretion of sodium in conscious rats at a dose of 30 mg/kg given orally; assay type: ADME, organism-based; set-up: dose 30 mg/kg, route oral; conditions: in vivo, po; outline: as §2
Rattus norvegicus [19] = experiment: Mean excretion of chloride in conscious rats at a dose of 1.0 mg/kg given orally; assay type: ADME, organism-based; set-up: dose 1 mg/kg, route oral; conditions: in vivo, po; outline: as §4
Rattus norvegicus [20] = experiment: Mean excretion of chloride in conscious rats at a dose of 10 mg/kg given orally; assay type: ADME, organism-based; set-up: dose 10 mg/kg, route oral; conditions: in vivo, po; outline: as §4
Rattus norvegicus [21] = experiment: Mean excretion of chloride in conscious rats at a dose of 100 mg/kg given orally; assay type: ADME, organism-based; set-up: dose 100 mg/kg, route oral; conditions: in vivo, po; outline: as §4
Rattus norvegicus [22] = experiment: Mean excretion of chloride in conscious rats at a dose of 30 mg/kg given orally; assay type: ADME, organism-based; set-up: dose 30 mg/kg, route oral; conditions: in vivo, po; outline: as §4
Rattus norvegicus [23] = experiment: Mean excretion of chloride in conscious rats at a dose of 3.0 mg/kg given orally; assay type: ADME, organism-based; set-up: dose 3 mg/kg, route oral; conditions: in vivo, po; outline: as §4
Rattus norvegicus [24] = experiment: (§5) Mean excretion of Cl- in conscious rats at a dose of 0.3 mg/kg given orally; assay type: ADME, organism-based, Urine; set-up: dose 0.3 mg/kg, route oral; conditions: in vivo, po; outline: as §3
Rattus norvegicus [25] = experiment: Mean excretion of potassium in conscious rats at a dose of 1.0 mg/kg given orally; assay type: ADME, organism-based; set-up: dose 1 mg/kg, route oral; conditions: in vivo, po; outline: as §4
Rattus norvegicus [26] = experiment: Mean excretion of potassium in conscious rats at a dose of 0.3 mg/kg given orally; assay type: ADME, organism-based; set-up: dose 0.3 mg/kg, route oral; conditions: in vivo, po; outline: as §4
Rattus norvegicus [27] = species: Rattus norvegicus; experiment: […]; assay type: ADME, organism-based, Urine; set-up: dose 30 mg/kg, route oral; conditions: in vivo, po, 30 mg/kg; outline: as §2
[28] = Mean excretion of Cl- in conscious rats at a dose of 1.0 mg/kg given orally; assay type: functional, Urine; conditions: route oral; outline: as §3
[29] = as §5; assay type: functional, Urine; conditions: route oral; outline: as §3

SMILES | Mean urine volume (Rattus norvegicus [4]) | Mean urine volume (Rattus norvegicus [5]) | Mean urine volume (Rattus norvegicus [6]) | Mean excretion of K+ (Rattus norvegicus [9]) | Mean excretion of K+ (Rattus norvegicus [10]) | Mean excretion of K+ (Rattus norvegicus [11]) | Mean excretion of K+ (Rattus norvegicus [12]) | Mean excretion of Na+ (Rattus norvegicus [13]) | Mean excretion of Na+ (Rattus norvegicus [14]) | Mean excretion of Na+ (Rattus norvegicus [15]) | Mean excretion of Na+ (Rattus norvegicus [16]) | Mean excretion of Na+ (Rattus norvegicus [17]) | Mean excretion of Na+ (Rattus norvegicus [18]) | Mean excretion of K+ (Rattus norvegicus [25]) | Mean excretion of K+ (Rattus norvegicus [26]) | Mean urine volume (Rattus norvegicus [27]) | other results
CN(C)CC(c1ccccc1)c1nnc2n1-c1ccc(Cl)cc1C(c1ccc(Cl)cc1)=NC2 (stereo not given) |  |  |  |  |  |  |  |  |  |  |  |  |  |  |  |  | T/C 1 [1]: 1.49
Clc1ccc2c(c1)C(c1ccccc1)=NCc1nnc(C(CN3CCCC3)c3ccccc3)n1-2 (stereo not given) |  |  |  |  |  |  |  |  |  |  |  |  |  |  |  |  | T/C 1 [2]: 1.33
COc1cccc(C2=NCc3nnc(C(CN(C)C)c4ccccc4)n3-c3ccc(Cl)cc32)c1 (stereo not given) |  |  |  |  |  |  |  |  |  |  |  |  |  |  |  |  | T/C 1 [3]: 1.34
CN(C)CC(c1ccccc1)c1nnc2n1-c1ccccc1C(c1ccccc1)=NC2.Cl (stereo not given) |  |  |  |  |  |  |  |  |  |  |  |  |  |  |  |  | T/C 1 [2]: 1.48
Nc1nc(N)c2nc(-c3ccccc3)c(N)nc2n1 | 6.45 mL | 7.01 mL | 4.32 mL | 0.08 m equiv | 0.06 m equiv | 0.1 m equiv | 0.04 m equiv | 0.4 m equiv | 0.6 m equiv | 1 m equiv | 0.88 m equiv | 0.83 m equiv | 1.41 m equiv | 0.1 m equiv | 0.12 m equiv | 9.28 mL | Mean urine volume (Rattus norvegicus [7]): 2.22 mL; Mean urine volume (Rattus norvegicus [8]): 3.5 mL; Mean excretion of Cl- (Rattus norvegicus [19]): 0.68 m equiv; Mean excretion of Cl- (Rattus norvegicus [20]): 0.81 m equiv; Mean excretion of Cl- (Rattus norvegicus [21]): 0.7 m equiv; Mean excretion of Cl- (Rattus norvegicus [22]): 1.15 m equiv; Mean excretion of Cl- (Rattus norvegicus [23]): 0.74 m equiv; Mean excretion of Cl- (Rattus norvegicus [24]): 0.47 m equiv
NS(=O)(=O)c1cc(C(=O)O)c(NCc2ccco2)cc1Cl [FUROSEMIDE] | 8.48 mL | 27.8 mL | 5.23 mL | 0.34 m equiv | 0.67 m equiv | 0.27 m equiv | 0.46 m equiv | 0.82 m equiv | 0.83 m equiv | 1.13 m equiv | 3.52 m equiv | 0.86 m equiv | 2.37 m equiv | 0.21 m equiv | 0.22 m equiv | 18.3 mL | Mean urine volume [28]: 4.7 mL; Mean urine volume [29]: 4.45 mL
NS(=O)(=O)c1cc2c(cc1Cl)NCNS2(=O)=O [HYDROCHLOROTHIAZIDE] | 9.24 mL | 10.61 mL | 8.48 mL | 0.31 m equiv | 0.36 m equiv | 0.34 m equiv | 0.3 m equiv | 1.32 m equiv | 1.59 m equiv | 1.86 m equiv | 1.9 m equiv | 1.66 m equiv | 1.86 m equiv | 0.32 m equiv | 0.26 m equiv | 10.03 mL | Mean urine volume [28]: 8.87 mL; Mean urine volume [29]: 7.18 mL; Mean excretion of Cl- (Rattus norvegicus [19]): 1.77 m equiv; Mean excretion of Cl- (Rattus norvegicus [20]): 1.91 m equiv; Mean excretion of Cl- (Rattus norvegicus [21]): 2.09 m equiv; Mean excretion of Cl- (Rattus norvegicus [22]): 2.03 m equiv; Mean excretion of Cl- (Rattus norvegicus [23]): 1.78 m equiv; Mean excretion of Cl- (Rattus norvegicus [24]): 1.42 m equiv
